Only some compounds are listed: those with a hit (about 1.7% of all), similar ones and a draw of the others.
SKKanGAS inh = SKKanGAS growth inhibition; 300,000 compounds, 1.3% hits; AID 1662; inhibition, % at 7.5 µM; S. pyogenes SKKanGAS, kanamycin growth, BacTiter-Glo, 6 h;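 active means mean replicate score, as percent of positive control median, at least 50; inconclusive means mean below 50 but one replicate at or above 50; inactive means mean and every replicate below 50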;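 further: strain carries kanamycin resistance gene driven by streptokinase promoter and grows in 40 µg/ml kanamycin; loss of luminescence reflects streptokinase promoter inhibition or plain growth inhibition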
Rtt109 HAT inh = blocks Candida albicans Rtt109/Vps75 acetyltransferase activity; Q5AAJ8; purified Rtt109/Vps75, ThioGlo CoA-SH fluorescence, 4 h; inhibition, % at 34.9 µM; 330,000 compounds, 0.16% hits; AID 540336;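 active means inhibition of at least 50% in every replicate; inconclusive means best replicate reaches 50% inhibition but some replicates fall short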
Target sequence (Q5AAJ8 whole entry, looked up): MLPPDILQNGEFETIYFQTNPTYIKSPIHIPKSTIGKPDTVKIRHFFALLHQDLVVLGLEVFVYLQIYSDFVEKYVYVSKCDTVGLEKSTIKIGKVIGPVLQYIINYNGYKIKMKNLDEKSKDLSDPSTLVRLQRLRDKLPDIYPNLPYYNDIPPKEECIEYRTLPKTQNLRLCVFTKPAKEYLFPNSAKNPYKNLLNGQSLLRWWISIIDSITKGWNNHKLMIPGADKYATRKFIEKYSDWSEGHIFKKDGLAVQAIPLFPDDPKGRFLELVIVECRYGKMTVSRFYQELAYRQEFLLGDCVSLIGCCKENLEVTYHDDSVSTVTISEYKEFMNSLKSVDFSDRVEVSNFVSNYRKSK
FN deposit inh = fibronectin deposition inhibition; 350,000 compounds, 0.086% hits; inhibition, % at 12.6 µM; AH1F fibroblasts, Alexa488-fibronectin deposition fluorescence, overnight;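 active means mean inhibition across replicates of 30% or more, regardless of how many single replicates reach that level; inconclusive means mean under 30% yet at least half of replicates reach 30%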
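Measured by – fluorescence 485/525 nm · System – AH1F fibroblast monolayer, labelled fibronectin deposition · Amount – 10000 cells per well · Buffer or medium – serum-reduced DMEM (2% serum) · Doses – single dose, pinned · Also added – fluorescent fibronectin at 24 nM final · Schedule – 1 h cell attachment, overnight exposure to compound and label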
CSC inhib = blocks cancer stem cells; 300,000 compounds, 1.1% hits; inhibition, % at 7.5 µM; cancer stem cell-like cells viability, luminescence; in the data active means inhibition above about 75%; inconclusive means no clear call, values can overlap the other calls; tested in HMLE shEcad cells
PglD DTNB = PglD (C. jejuni) enzyme inhibition. 360,000 compounds, 0.098% hits. purified PglD enzyme, DTNB colorimetric CoA detection. inhibition, % at 12.5 µM; in the data active means inhibition above about 16%, passing the limit was not always enough; inconclusive means no clear call, values can overlap the other calls
PfHsp90 yeast 2 = reduces growth (ATP signal) of yeast expressing P. falciparum Hsp90; inhibition, % at 9.4 µM; 310,000 compounds, 0.32% hits; AID 504621; S. cerevisiae expressing PfHsp90, BacTiter-Glo ATP, 48 h; yeast lacking PDR1 and PDR3 efflux regulators;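 active means every replicate shows inhibition above about 80%, whatever the replicate mean, limit read from the data; inconclusive means mean inhibition reaches the set limit but some replicate falls short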
Large screens that a line does not name were inactive.

CCOc1cc(/C=C2\SC(=S)N(N3CCOCC3)C2=O)ccc1O	none (no result: PglD DTNB)
O=C(N/N=C/c1ccc([N+](=O)[O-])o1)c1cc(-c2cccc(Br)c2)nc2ccccc12	SKKanGAS inh 97.7
CO[C@H]1CN(C)C(=O)c2ccc(NC(=O)C3CC3)cc2OC[C@@H](C)N(Cc2cccc(F)c2)C[C@@H]1C	none (no result: SKKanGAS inh, Rtt109 HAT inh, CSC inhib, PfHsp90 yeast 2)
CC(=O)NC1=C(C#N)C(c2ccccc2)c2c(ccc3ccccc23)O1 (stereo not drawn)	CSC inhib 78
O=C(O)c1ccc(N=Nc2c(O)[nH]c3cc(Cl)ccc23)cc1	SKKanGAS inh 70 (no result: PglD DTNB)
Cc1ccc(S(=O)(=O)Nc2ccc3c(c2)C(=O)N([C@@H](C)CO)C[C@H](C)[C@H](CN(C)C(=O)C2CCCCC2)OCCCC[C@@H](C)O3)cc1	none (no result: SKKanGAS inh, Rtt109 HAT inh, CSC inhib, PfHsp90 yeast 2)
C=C1c2ccccc2O[C@H](C(=O)OCC)[C@@H]1C1CCCCC1	none (no result: SKKanGAS inh, FN deposit inh, CSC inhib)
O=S(=O)(N[C@@H]1CC[C@H](CCn2cc(C3CC3)nn2)O[C@@H]1CO)c1ccc(Cl)cc1	none (no result: SKKanGAS inh, Rtt109 HAT inh, CSC inhib, PfHsp90 yeast 2)
Cc1[nH]c(N=Nc2ccccc2)nc1N=Nc1ccccc1	SKKanGAS inh inconclusive, CSC inhib 105, PfHsp90 yeast 2 104 (no result: PglD DTNB)
C[C@H]1CCCCO[C@@H](CN(C)C(=O)Nc2ccc(C(F)(F)F)cc2)[C@@H](C)CN([C@@H](C)CO)C(=O)c2cc(NC(=O)Nc3ccc4c(c3)OCO4)ccc2O1	none (no result: SKKanGAS inh, Rtt109 HAT inh, CSC inhib, PfHsp90 yeast 2)
CCOC(=O)c1cnc2ccc(OCC)cc2c1NCc1ccccc1OC	CSC inhib 76 (no result: FN deposit inh)
C[C@@H]1CCCCO[C@H](CN(C)C(=O)Nc2ccccc2)[C@H](C)CN([C@@H](C)CO)C(=O)c2cc(NS(C)(=O)=O)ccc2O1	none (no result: SKKanGAS inh, Rtt109 HAT inh, CSC inhib, PfHsp90 yeast 2)
CCN1CCN(CCCOc2ccc(-c3ccccc3)cc2)CC1	CSC inhib 125 (no result: Rtt109 HAT inh, FN deposit inh, PglD DTNB, PfHsp90 yeast 2)
Cc1oc2cc(Br)c(O)c(Br)c2c1-c1ccccc1	SKKanGAS inh 83 (no result: FN deposit inh)
C[C@@H]1CN([C@H](C)CO)C(=O)c2cc(NC(=O)C3CCCCC3)ccc2O[C@@H](C)CCCCO[C@H]1CN(C)C(=O)Cc1ccccc1	none (no result: SKKanGAS inh, Rtt109 HAT inh, FN deposit inh, CSC inhib, PfHsp90 yeast 2)
COC(=O)C[C@H]1CC[C@@H]2[C@@H](COc3ccc(NC(=O)c4ccc(F)c(F)c4)cc3C(=O)N2C)O1	none (no result: SKKanGAS inh, Rtt109 HAT inh, CSC inhib, PfHsp90 yeast 2)
O=C(O)c1ccc(N=Nc2c(O)[nH]c3ccc(Br)cc23)cc1	SKKanGAS inh 71
CCCNC(=O)C[C@@H]1CC[C@H]2[C@H](COc3ccc(NC(=O)Cc4ccccc4)cc3C(=O)N2C)O1	none (no result: SKKanGAS inh, Rtt109 HAT inh, CSC inhib, PfHsp90 yeast 2)
Cc1cc2c(cc1C)CSC(c1ccc3ccccc3c1O)SC2	none (no result: PglD DTNB, PfHsp90 yeast 2)
O=C(Nc1ccc(Cl)c(Cl)c1)Nc1ccc(Br)cc1F	CSC inhib 92.4 (no result: FN deposit inh, PglD DTNB)
Cc1cc(C(=O)NC2CC(C)(C)Cc3c2cnn3-c2ccccc2)n(C)n1 (stereo not drawn)	none
Cc1ccc2nc(-c3cccc(NS(C)(=O)=O)c3)cc(-c3ccccc3)c2c1	CSC inhib 114.5, PfHsp90 yeast 2 100.1 (no result: PglD DTNB)
Nc1nonc1-c1nc2ccccc2n1CC(=O)N/N=C\c1ccc(-c2ccc(Cl)cc2)o1	SKKanGAS inh 99 (no result: FN deposit inh)
C[C@@H]1[C@@H](Sc2ccccc2)CC(=O)O[C@@H]1c1ccc(-c2ccccc2)cc1	none
Fc1ccccc1N=C1NN=C(c2ccccc2)CS1	SKKanGAS inh 67 (no result: PfHsp90 yeast 2)
CCOc1ccc(N2C(=O)C(Cl)=C(N3CCOCC3)C2=O)cc1	Rtt109 HAT inh 116
O=C(Nc1ccc(Cl)cc1)Nc1ccc(Cl)c(Cl)c1	none (no result: SKKanGAS inh, Rtt109 HAT inh, PglD DTNB, PfHsp90 yeast 2)
CCOC(=O)c1sc2ncnc(N3CCN(C)CC3)c2c1C	none (no result: PglD DTNB)
C#CCN1C(=O)S/C(=C\c2ccc(-c3ccc(Cl)c(C(=O)O)c3)o2)C1=O	SKKanGAS inh 68 (no result: CSC inhib)
O=C(/C(=N/N=C/c1ccc(O)c(O)c1O)c1ccccc1)c1ccccc1	Rtt109 HAT inh 78
Cc1nc(-c2cccc(NS(=O)(=O)c3ccccc3)c2)cs1	none (no result: FN deposit inh)
C[C@H](CO)N1C[C@H](C)[C@@H](CN(C)Cc2ccccc2)Oc2ncc(-c3ccccc3F)cc2C1=O	none (no result: SKKanGAS inh, Rtt109 HAT inh, CSC inhib, PfHsp90 yeast 2)
O=C(N/N=C/c1ccc([N+](=O)[O-])o1)c1sc2ccccc2c1Cl	PfHsp90 yeast 2 103.5 (no result: PglD DTNB)
CCCn1c(NC(=O)C2COc3ccccc3O2)nc2ccccc21 (stereo not drawn)	SKKanGAS inh 96.9
C[C@@H]1CN([C@H](C)CO)C(=O)Cc2cc(NS(=O)(=O)c3ccc(F)cc3)ccc2O[C@@H]1CN(C)Cc1ccc(C(=O)O)cc1	none (no result: SKKanGAS inh, Rtt109 HAT inh, FN deposit inh, CSC inhib, PfHsp90 yeast 2)

Bioassay records: PubChem, Broad Institute
